Experimental data taken from ChEMBL document CHEMBL3872252, “New bithiazolyl hydrazones: Novel synthesis, characterization and antitubercular evaluation” (Bioorg Med Chem Lett, 2017).
Converted amounts (≈) assume the structure as drawn.

Legend:
[1] = Selectivity index, ratio of GI50 for human HCT116 cells to MIC90 for Mycobacterium bovis BCG ATCC 35743 active stage; type: toxicity, cell-based, HCT-116; settings: read-out: Selectivity Index
Method in brief: (§1)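 Cytotoxicity was measured on human MCF-7, HCT116 and THP-1 cells by MTT assay, with paclitaxel as reference. GI50 is the concentration inhibiting 50% of cell growth. The selectivity index is GI50 for the given cell line divided by MIC90 for the given mycobacterial strain and stage.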

[2] = Selectivity index, ratio of GI50 for human MCF7 cells to MIC90 for Mycobacterium tuberculosis H37Ra ATCC 25177 active stage; type: toxicity, cell-based; settings: read-out: Selectivity Index; method in brief: as §1
[3] = Selectivity index, ratio of GI50 for human MCF7 cells to MIC90 for Mycobacterium tuberculosis H37Ra ATCC 25177 dormant stage; type: toxicity, cell-based; settings: read-out: Selectivity Index
Method in brief: (§2)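 Cytotoxicity was measured on human MCF-7, HCT116 and THP-1 cells by MTT assay, with paclitaxel as reference. The selectivity index is GI50 for the given cell line divided by MIC90 for the given mycobacterial strain and stage.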

[4] = Cytotoxicity against human THP1 cells by MTT assay; type: toxicity, cell-based, THP-1; settings: for GI50: THP1 cells; for GI90: thp-1
[5] = Antitubercular activity against Mycobacterium bovis BCG ATCC 35743 active stage measured on day 8 by nitrate reductase based two-fold dilution assay; type: functional, Mycobacterium bovis BCG str. ATCC 35743; settings: Mycobacterium tuberculosis variant bovis BCG, ATCC 35743, 192 h
Escherichia coli [6] = experiment: Growth inhibition of Escherichia coli at 30 ug/ml; type: functional; settings: read-out: GI
[7] = Antitubercular activity against Mycobacterium tuberculosis H37Ra ATCC 25177 active stage infected in human THP1 cells measured on day 8 by nitrate reductase assay; type: functional, THP-1; settings: ATCC 25177, 192 h
[8] = Antitubercular activity against Mycobacterium tuberculosis H37Ra ATCC 25177 dormant stage infected in human THP1 cells measured on day 12 by nitrate reductase assay; type: functional, THP-1; settings: ATCC 25177, 288 h
Bacillus subtilis [9] = experiment: Growth inhibition of Bacillus subtilis at 3 ug/ml; type: functional; settings: read-out: GI
Method in brief: (§3)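 Screened against Gram-negative E. coli and P. aeruginosa and Gram-positive S. aureus and B. subtilis. Compound was tested at 3 µg/ml, and the read-out is percent growth inhibition.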

Staphylococcus aureus [10] = experiment: Growth inhibition of Staphylococcus aureus at 3 ug/ml; type: functional; settings: read-out: GI; method in brief: as §3
Staphylococcus aureus [11] = experiment: Growth inhibition of Staphylococcus aureus at 30 ug/ml; type: functional; settings: read-out: GI
[12] = Selectivity index, ratio of GI50 for human HCT116 cells to MIC90 for Mycobacterium tuberculosis H37Ra ATCC 25177 active stage; type: toxicity, cell-based, HCT-116; settings: read-out: Selectivity Index; method in brief: as §1
[13] = Selectivity index, ratio of GI50 for human THP1 cells to MIC90 for Mycobacterium bovis BCG ATCC 35743 active stage; type: toxicity, cell-based, THP-1; settings: read-out: Selectivity Index; method in brief: as §1
Bacillus subtilis [14] = experiment: Growth inhibition of Bacillus subtilis at 30 ug/ml; type: functional; settings: read-out: GI
[15] = Antitubercular activity against Mycobacterium bovis BCG ATCC 35743 dormant stage measured on day 12 by nitrate reductase based two-fold dilution assay; type: functional, Mycobacterium bovis BCG str. ATCC 35743; settings: Mycobacterium tuberculosis variant bovis BCG, ATCC 35743, 288 h
Escherichia coli [16] = experiment: Growth inhibition of Escherichia coli at 3 ug/ml; type: functional; settings: read-out: GI; method in brief: as §3
[17] = Antitubercular activity against Mycobacterium tuberculosis H37Ra ATCC 25177 dormant stage measured on day 12 by XTT reduction menadione based two-fold dilution assay; type: functional; settings: ATCC 25177, 288 h
Method in brief: (§4)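 M. tuberculosis H37Ra ATCC 25177 was exposed to 0.7–100 μg/mL in two-fold steps (0.7, 1.5, 3.1 … 100). Active stage was read after 8 days and dormant stage after 12 days of incubation. Inhibition was read by XTT reduction menadione assay (XRMA), absorbance 470 nm. MIC90 is the concentration giving ≥90% inhibition (µg/mL).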

Bacillus subtilis [18] = experiment: Growth inhibition of Bacillus subtilis at 10 ug/ml; type: functional; settings: read-out: GI
[19] = Selectivity index, ratio of GI50 for human THP1 cells to MIC90 for Mycobacterium bovis BCG ATCC 35743 dormant stage; type: toxicity, cell-based, THP-1; settings: read-out: Selectivity Index; method in brief: as §2
[20] = Cytotoxicity against human HCT116 cells by MTT assay; type: toxicity, cell-based, HCT-116; settings: for GI50: HCT116 cells; for GI90: hct-116
[21] = Cytotoxicity against human MCF7 cells by MTT assay; type: toxicity, cell-based; settings: for GI50: MCF7 cells; for GI90: mcf7
Pseudomonas aeruginosa [22] = experiment: Growth inhibition of Pseudomonas aeruginosa at 3 ug/ml; type: functional; settings: read-out: GI; method in brief: as §3
[23] = Selectivity index, ratio of GI50 for human THP1 cells to MIC90 for Mycobacterium tuberculosis H37Ra ATCC 25177 dormant stage; type: toxicity, cell-based, THP-1; settings: read-out: Selectivity Index; method in brief: as §2
Staphylococcus aureus [24] = experiment: Growth inhibition of Staphylococcus aureus at 10 ug/ml; type: functional; settings: read-out: GI
Escherichia coli [25] = experiment: Growth inhibition of Escherichia coli at 10 ug/ml; type: functional; settings: read-out: GI
[26] = Selectivity index, ratio of GI50 for human HCT116 cells to MIC90 for Mycobacterium tuberculosis H37Ra ATCC 25177 dormant stage; type: toxicity, cell-based, HCT-116; settings: read-out: Selectivity Index; method in brief: as §2
[27] = Selectivity index, ratio of GI50 for human THP1 cells to MIC90 for Mycobacterium tuberculosis H37Ra ATCC 25177 active stage; type: toxicity, cell-based, THP-1; settings: read-out: Selectivity Index; method in brief: as §1
[28] = Selectivity index, ratio of GI50 for human MCF7 cells to MIC90 for Mycobacterium bovis BCG ATCC 35743 dormant stage; type: toxicity, cell-based; settings: read-out: Selectivity Index; method in brief: as §2
Pseudomonas aeruginosa [29] = experiment: Growth inhibition of Pseudomonas aeruginosa at 10 ug/ml; type: functional; settings: read-out: GI
[30] = Selectivity index, ratio of GI50 for human HCT116 cells to MIC90 for Mycobacterium bovis BCG ATCC 35743 dormant stage; type: toxicity, cell-based, HCT-116; settings: read-out: Selectivity Index; method in brief: as §2
[31] = Antitubercular activity against Mycobacterium tuberculosis H37Ra ATCC 25177 active stage measured on day 8 by XTT reduction menadione based two-fold dilution assay; type: functional; settings: ATCC 25177, 192 h; method in brief: as §4
Pseudomonas aeruginosa [32] = experiment: Growth inhibition of Pseudomonas aeruginosa at 30 ug/ml; type: functional; settings: read-out: GI
[33] = Selectivity index, ratio of GI50 for human MCF7 cells to MIC90 for Mycobacterium bovis BCG ATCC 35743 active stage; type: toxicity, cell-based; settings: read-out: Selectivity Index; method in brief: as §1

Row | SMILES | selectivity ratio [1] | selectivity ratio [2] | selectivity ratio [3] | GI50 [4] | GI90 [4] | IC50 [5] | MIC90 [5] | inhibition of growth at 30 µg/mL (Escherichia coli [6]) | MIC90 [7] | MIC90 [8] | inhibition of growth at 3 µg/mL (Bacillus subtilis [9]) | inhibition of growth at 3 µg/mL (Staphylococcus aureus [10]) | inhibition of growth at 30 µg/mL (Staphylococcus aureus [11]) | selectivity ratio [12] | selectivity ratio [13] | inhibition of growth at 30 µg/mL (Bacillus subtilis [14]) | IC50 [15] | MIC90 [15] | inhibition of growth at 3 µg/mL (Escherichia coli [16]) | IC50 [17] | further results
1 | C/C(=N\Nc1nc(-c2ccccc2)cs1)c1sc(C)nc1C | 2 | 4 | 6 | > 100 µg/mL | > 100 µg/mL | 11.6 µg/mL (≈ 35.4 µM) | 40.4 µg/mL (≈ 123 µM) | 82.3% | 32.5 µg/mL (≈ 99.1 µM) | 23.4 µg/mL (≈ 71.3 µM) | 79.2% | 80.7% | 81.3% | 4 | 2 | 79.9% | 3.81 µg/mL (≈ 11.6 µM) | 17.2 µg/mL (≈ 52.4 µM) | 81.8% | 2 µg/mL (≈ 6.09 µM) | MIC90 [17]: 16.5 µg/mL (≈ 50.1 µM); inhibition of growth at 10 µg/mL (Bacillus subtilis [18]): 81.5%; selectivity ratio [19]: 26; GI50 [20]: > 100 µg/mL; GI90 [20]: > 100 µg/mL; GI50 [21]: > 100 µg/mL; GI90 [21]: > 100 µg/mL; inhibition of growth at 3 µg/mL (Pseudomonas aeruginosa [22]): 81.8%; selectivity ratio [23]: 6; inhibition of growth at 10 µg/mL (Staphylococcus aureus [24]): 82.8%; inhibition of growth at 10 µg/mL (Escherichia coli [25]): 83.7%; selectivity ratio [26]: 6; selectivity ratio [27]: 4; selectivity ratio [28]: 26; inhibition of growth at 10 µg/mL (Pseudomonas aeruginosa [29]): 84%; selectivity ratio [30]: 26; IC50 [31]: 0.82 µg/mL (≈ 2.5 µM); MIC90 [31]: 25.3 µg/mL (≈ 77.1 µM); inhibition of growth at 30 µg/mL (Pseudomonas aeruginosa [32]): 82.4%; selectivity ratio [33]: 2
2 | C/C(=N\NC(N)=S)c1sc(C)nc1C | 1 | 1 | 3 | > 100 µg/mL | > 100 µg/mL | 4.42 µg/mL (≈ 19.4 µM) | > 100 µg/mL | 85% | > 100 µg/mL | > 100 µg/mL | 61.5% | 64.2% | 84.2% | 1 | 1 | 82.9% | 5.09 µg/mL (≈ 22.3 µM) | > 100 µg/mL | 66.4% | 0.19 µg/mL (≈ 0.832 µM) | MIC90 [17]: 30.5 µg/mL (≈ 134 µM); inhibition of growth at 10 µg/mL (Bacillus subtilis [18]): 73.5%; selectivity ratio [19]: 1; GI50 [20]: > 100 µg/mL; GI90 [20]: > 100 µg/mL; GI50 [21]: > 100 µg/mL; GI90 [21]: > 100 µg/mL; inhibition of growth at 3 µg/mL (Pseudomonas aeruginosa [22]): 64.7%; selectivity ratio [23]: 3; inhibition of growth at 10 µg/mL (Staphylococcus aureus [24]): 75.4%; inhibition of growth at 10 µg/mL (Escherichia coli [25]): 76.8%; selectivity ratio [26]: 3; selectivity ratio [27]: 1; selectivity ratio [28]: 1; inhibition of growth at 10 µg/mL (Pseudomonas aeruginosa [29]): 76.3%; selectivity ratio [30]: 1; IC50 [31]: 0.21 µg/mL (≈ 0.92 µM); MIC90 [31]: > 100 µg/mL; inhibition of growth at 30 µg/mL (Pseudomonas aeruginosa [32]): 85.4%; selectivity ratio [33]: 1
